Assay outcomes (PubChem)
LEDGF integ inh: blocks HIV-1 LEDGF/p75-dependent DNA integration; TR-FRET IN-LEDGF/p75 DNA integration, Eu/Cy5; inhibition, % at 3.7 µM; actives 0.64% (n = 370,000); AID 743269;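 active = inhibition above the screen-wide mean plus 3 SD, cut at about 13% in these data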;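 also: signal is the Cy5 over europium emission ratio at 671 and 618 nm; 0% = plate median of compound wells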
UHRF1 binding: UHRF1 methyl-DNA binding inhibition; actives 0.75% (n = 370,000); UHRF1 binding to methylated oligo, TR-FRET; inhibition, % at 4.4 µM; Q96T88; in the data active = inhibition above about 21%;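 also: UHRF1 SRA domain binding a hemimethylated CpG hairpin DNA probe; 0% = median of test compound wells and 100% = reference inhibitor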
Target sequence (Q96T88 whole entry, looked up, the tested form may be a part): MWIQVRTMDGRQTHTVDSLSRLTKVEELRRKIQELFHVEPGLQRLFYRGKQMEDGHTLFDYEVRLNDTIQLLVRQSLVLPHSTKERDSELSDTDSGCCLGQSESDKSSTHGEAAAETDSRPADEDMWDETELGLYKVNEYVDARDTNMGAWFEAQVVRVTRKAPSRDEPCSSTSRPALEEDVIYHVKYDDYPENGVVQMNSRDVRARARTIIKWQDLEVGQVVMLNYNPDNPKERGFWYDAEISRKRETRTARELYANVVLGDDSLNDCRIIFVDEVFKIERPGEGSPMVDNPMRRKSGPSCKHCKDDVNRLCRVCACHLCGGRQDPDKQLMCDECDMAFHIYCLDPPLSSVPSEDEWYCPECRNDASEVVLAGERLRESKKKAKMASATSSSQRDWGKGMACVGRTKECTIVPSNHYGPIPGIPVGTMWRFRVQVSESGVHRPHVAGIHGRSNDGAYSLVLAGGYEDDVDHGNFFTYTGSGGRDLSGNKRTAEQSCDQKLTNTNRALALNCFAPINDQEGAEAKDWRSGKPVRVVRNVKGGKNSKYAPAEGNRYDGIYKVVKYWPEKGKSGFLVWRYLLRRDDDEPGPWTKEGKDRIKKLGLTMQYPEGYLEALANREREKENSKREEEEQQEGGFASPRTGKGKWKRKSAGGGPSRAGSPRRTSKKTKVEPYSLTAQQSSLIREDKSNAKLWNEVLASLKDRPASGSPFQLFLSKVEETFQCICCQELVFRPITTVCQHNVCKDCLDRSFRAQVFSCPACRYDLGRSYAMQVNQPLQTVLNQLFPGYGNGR
TDP2 absorb: blocks human TDP2 phosphodiesterase activity | O95551 | recombinant TDP2, T5PNP hydrolysis, p-nitrophenol absorbance 415 nm | inhibition, % at 12.8 µM | actives 0.34% (n = 370,000);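 active = inhibition above the mean of all tested compounds plus 3 SD, set per campaign, cut at about 25% in these data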;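 also: 0% = DMSO with enzyme and 100% = buffer with substrate but no TDP2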
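System – recombinant human TDP2 · Amount – 120 nM TDP2 per well · Buffer or medium – Mg2+-containing Tris-HCl buffer, pH 7.5 · Reagent – T5PNP substrate, 5 mM · Dosing – 12.8 µM single point, 1% DMSO · Incubation – 2 h at 37 °C · Measured by – epi absorbance · Read-out basis – percent inhibition · Benchmarks – high control without enzyme, low control DMSO plus TDP2 · Repeats – singlicate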
Tn6 DDE FP: disrupts Tn6 cyclic peptide binding to fibrin D-Dimer-E complex; P02675; Fibrin DD(E) TRITC-Tn6 fluorescence polarization displacement; inhibition, % at 8.3 µM; actives 0.21% (n = 370,000); AID 720509;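 active = inhibition above a per-campaign cutoff: mean of compounds within control limits plus 3 SD, cut at about 15% in these data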;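 also: 0% = median of all compound wells on the plate and 100% = blocking peptide control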
Tn7 DDE FP: inhibitors of Tn7 peptide binding to human fibrin DD(E); P02675; FP displacement of FITC-Tn7 peptide from fibrin DD(E); 0% = median of compound wells per plate; inhibition, % at 8.3 µM; actives 0.13% (n = 370,000); AID 720508;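 active = inhibition above the mean of compounds falling within the control limits plus 3 SD of them, cut at about 14% in these data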;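 also: 0% = plate median of compound wells and 100% = 10 µM Aha-Tn7 peptide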
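Assay system: Human clot-derived fibrin DD(E) complex | Buffer or medium: Tris/NaCl/CaCl2 buffer, pH 7.8 | Repeats: One replicate per compound | Benchmarks: Aha-Tn7 high control | Measure: % inhibition scaled between sample-field median and high-control FP | Schedule: 10 min plus 3 h, room temperature | Signal: Fluorescence polarization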
MBD2 inh: MBD2-methylated oligo binding inhibition | Q9UBB5 | TR-FRET, MBD2 binding to methylated oligonucleotide | inhibition, % at 4.4 µM | actives 0.31% (n = 370,000) | AID 686964; in the data active = inhibition above about 13%
IN multimer act: HIV-1 integrase multimerization activation, counter-screen; AID 1053131; shares compounds with LEDGF integ inh; TR-FRET HIV-1 integrase multimerization, biochemical; activation, % at 7.7 µM; actives 17% (n = 2,000); in the data active = activation above about 8.9%
TRFRET interf: optically interferes with TR-FRET readout in LEDGF counter-screen; TR-FRET optical interference counterscreen, HIV-1 IN multimerization; shares compounds with LEDGF integ inh; inhibition, % at 7.7 µM; AID 1053135; 2,000 tested, under 10 active;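 active = inhibition above the mean over all tested compounds plus 3 SD, which no compound reached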;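 also: 0% = integrase with antibodies and DMSO and 100% = antibodies without integrase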
LEDGF integ conf: confirmation of HIV-1 LEDGF/p75-dependent integration inhibitors; inhibition, % at 3.7 µM; TR-FRET LEDGF/p75-dependent HIV-1 integration, biochemical; actives 36% (n = 2,000); shares compounds with LEDGF integ inh; in the data active = inhibition above about 14%
An asterisk follows results filed as active; . = no result shown. Rows were chosen to be rich in hits. Some 1.9% of all compounds tested hit in one or more screens of this group.

SMILES	LEDGF integ inh	UHRF1 binding	TDP2 absorb	Tn6 DDE FP	Tn7 DDE FP	MBD2 inh	IN multimer act	TRFRET interf	LEDGF integ conf
CC1(C(=O)Nc2ccc3nc[nH]c3c2)CCN1C(=O)C1(c2ccccc2)CCCC1 (centres undefined)	25*	-2	-5	-9	-3	0	-2	9	-4
CCCCCCCCN1C(=O)[C@@H](CC(=O)NCC23CC4CC(CC(C4)C2)C3)C[C@@]2(C(=O)OC)C1=C[C@H](C(C)(C)C)O[C@@H]2C	-2	2	5	0	-9	-1	.	.	.
CCOC(=O)N1CCN(C(=O)COc2ccc(S(=O)(=O)NC3CCCCC3)cc2C)CC1	16*	-1	4	1	6	-8	2	-7	-2
Cc1ccc(N(C)c2nc(N)nc(N)c2N=O)cc1	14*	6	8	58*	-8	2	2	-12	17*
Cc1ccc(-c2cc(-c3ccccc3)[nH]c(=S)c2C#N)cc1	5	4	-8	3	-7	-3	.	.	.
O=C(O)c1ccc(/C=N/Nc2ccc(Cl)nn2)cc1	21*	1	-4	4	0	3	1	-5	1
CC(CN1CCCCC1)OC(=O)Cc1ccc(Cl)cc1 (centres undefined)	0	0	11	-7	0	-2	.	.	.
COC(=O)[C@]12C[C@H](CC(=O)NCC34CC5CC(CC(C5)C3)C4)C(=O)N(Cc3cccc4ccccc34)C1=C[C@H](C(C)(C)C)O[C@@H]2C	-3	-1	-3	7	8	-3	.	.	.
COC(=O)C1=C(C)N(CCCC(=O)O)C(=O)NC1c1cc2c(cc1[N+](=O)[O-])OCO2 (centres undefined)	27*	14	1	-8	-6	2	26*	-94	48*
CCCC/C=C1/[C@@H](CC)N(Cc2ccc(OC)cc2OC)C2=N[C@H](c3ccccc3)CC(=O)N21	2	2	-9	-6	-1	7	.	.	.
[O-][n+]1cccc2c(Br)cc(Br)c(O)c21	5	-7	3	1	10	-5	.	.	.
COc1ccc(S(=O)(=O)N2CCCCC2)cc1C(=O)Nc1cc(C)on1	1	2	2	-8	5	6	.	.	.
CN(C)S(=O)(=O)c1cccc(NC(=S)N/N=C/c2ccc(O)c(O)c2O)c1	55*	15	4	-14	-1	4	19*	-67	41*
CNC[C@H](O)c1ccc(O)c(O)c1	18*	6	11	-3	-3	1	1	-3	0
NC(c1csc(Nc2ccccn2)n1)c1ccccc1Cl (centres undefined)	15*	-5	-9	1	-1	-5	-1	7	-7
Cc1ccc(-n2c(SCC(=O)Nc3ccc(OCc4ccccc4)cc3)nnc2-c2ccco2)cc1	0	0	-1	0	4	-2	.	.	.
CCC(Sc1nc2ccccc2[nH]1)C(=O)Nc1cc(C)on1 (centres undefined)	29*	2	-3	3	-5	-1	0	0	3
C#CCN1CC(COc2ccccc2)Oc2cccc(Oc3ccc(C(C)C)cc3)c2S1(=O)=O (centres undefined)	-5	0	3	-1	6	-3	.	.	.
COc1ccc(-n2c(C)cc(C=O)c2C)cc1Cl	1	0	-9	-3	-5	-1	.	.	.
COc1cccc(N2CCN(CC(=O)NCc3ccco3)CC2)c1	-5	-1	-4	-6	5	-4	.	.	.
COc1ccc(C23CC4CC(CC(C4)C2)C3)cc1C(=O)NCCN(C)C	0	0	6	-5	1	0	.	.	.
O=C(CCNS(=O)(=O)c1ccccc1)NNC(=O)C1COc2ccccc2O1 (centres undefined)	14*	-4	-5	-3	5	2	0	-2	3
COCCNC(=O)C1(S(=O)(=O)c2ccccc2)CC=CC1	24*	0	-13	-2	-1	-6	0	0	0
Cc1ccsc1/C=C/C1=Cc2c(sc(NC(=O)CSc3n[nH]c(N)n3)c2C#N)C(C)(C)C1	18*	8	0	3	0	-6	0	1	39*
O=C(Cc1ccc(Cl)cc1)NCc1ccccc1Cl	-6	0	0	9	3	-2	.	.	.
SMILES	LEDGF integ inh	UHRF1 binding	TDP2 absorb	Tn6 DDE FP	Tn7 DDE FP	MBD2 inh	IN multimer act	TRFRET interf	LEDGF integ conf
Cn1c(SCCc2ccc([N+](=O)[O-])cc2)nccc1=O	60*	2	2	-5	1	3	0	0	0
Cc1ccc(-c2cc3nc(C)cc(C)n3n2)cc1	-2	2	-1	-5	-7	-2	.	.	.
O=C(O)c1cccc(-n2cccc2/C=C/[N+](=O)[O-])c1	36*	74*	13	1	-1	21*	14*	-70	40*
Cc1cc(=O)[nH]c(SCc2ccccc2)n1	-1	3	2	0	0	7	.	.	.
C#CCNC[C@@H]1CSCCS(=O)(=O)N1	2	-3	-2	-9	1	-1	.	.	.
CCOC(=O)/C=C/C(=O)Nc1ccccc1-c1ccccc1NC(=O)/C=C/C(=O)OCC	56*	-2	12	0	1	0	0	-1	-9
NC(=O)CSCc1cccc(Br)c1	33*	-3	9	-2	-8	-3	0	0	5
O[C@@H](Cc1ccccc1)[C@@H](/C=C/c1ccccc1)N(Cc1ccccc1)Cc1ccccc1	1	0	7	1	-2	-1	.	.	.
CNc1ccc(Br)cc(C(=O)/C=C/c2ccc3c(c2)OCO3)c1=O	19*	2	0	2	2	2	7	-25	36*
COc1cc(C)cc(C(=O)O)c1C1=C(O)c2cccc(O)c2C(=O)C1=O	18*	23*	-12	1	-6	-2	13*	-65	19*
COc1cc(C2OCC3C(c4ccc(OC5OC(CO)C(O)C(O)C5O)c(OC)c4)OCC23)ccc1O (centres undefined)	32*	-1	-6	-2	2	-4	34*	-120	15*
O=c1c2ccccc2nc2n1CCC2	15*	0	9	4	0	-4	0	-1	34*
